Assay results collected from several papers.
Protocols differ between the studies behind these lines.
Read-out: cell growth or viability

SMILES | cell line | technique | time | IC50
CC(C)C[C@H](NC(=O)[C@H](Cc1ccccc1)NC(=O)c1cnccn1)B(O)O | NCI-H292 | ATP luminescence | – | 0.0093 µM
COC(=O)CN=c1scc(-c2ccccc2)n1-c1ccccc1OC | PANC-03-27 | MTT | 72 h | 13.5 µM
Cc1cnc(NC2CCOCC2)nc1-n1cnc(C(=O)NC(CN)c2cc(F)cc(Cl)c2)c1 (stereo not shown) | KM-H2 | MTS | – | 2.6 µM
C=CC(=O)Nc1cc(Nc2nccc(-c3cn(C)c4ccccc34)n2)c(OC)cc1N(C)CCN(C)C | A-431 | ATP luminescence | 72 h | 0.249 µM
COc1cc2nccc(Oc3ccc(NC(=O)C4(C(=O)Nc5ccc(F)cc5)CC4)cc3)c2cc1OC | human Myoblast | – | 72 h | 0.14 µM
COC(=O)CN=c1scc(-c2ccccc2)n1-c1ccccc1 | PANC-03-27 | MTT | 72 h | 72.2 µM
COc1cc(Nc2nccc(-c3cnn4nc(OC)ccc34)n2)cc(C(F)(F)F)c1 | NCI-H2009 | ATP luminescence | – | 0.71 µM
COc1cc([C@@H]2c3cc4c(cc3[C@@H](O[C@@H]3O[C@@H]5CO[C@@H](C)O[C@H]5[C@H](O)[C@H]3O)[C@H]3COC(=O)[C@H]23)OCO4)cc(OC)c1O | CCD-18Co | MTS | 72 h | 42.2 µM
C=CCNC1=C2C[C@@H](C)C[C@H](OC)[C@H](O)[C@@H](C)/C=C(\C)[C@H](OC(N)=O)[C@@H](OC)/C=C\C=C(/C)C(=O)NC(=CC1=O)C2=O | A-431 | MTT | – | 0.067 µM
COc1cccc(Oc2ccccc2NC(=O)CNC(=O)c2cccc3ccccc23)c1 | SK-N-BE(2)-C | – | – | 0.236 µM
COC(=O)CN=c1scc(-c2ccccc2)n1-c1ccc(OC)cc1 | PANC-03-27 | MTT | 72 h | 11.5 µM
O=CC[C@@H](O)[C@H](O)[C@H](O)CO | A-431 | MTT | 3 h | > 6000 µM
N[C@@H](CC(=O)N1CCN(C(c2ccc(F)cc2)c2ccc(F)cc2)CC1)C(=O)N1Cc2ccccc2C1 | TF-1 | ATP luminescence | 48 h | 28.8 µM
COc1cccc(Oc2ccccc2NC(=O)[C@H](C)NC(=O)c2cccc3ccccc23)c1 | SK-N-AS | – | – | 1.5 µM
[Cl-].[Cl-].[Ti+4].c1cc[cH-]c1.c1cc[cH-]c1 | HEK-293T | XTT | 24 h | > 200 µM
COc1cc([C@@H]2c3cc4c(cc3[C@@H](O[C@@H]3O[C@@H]5CO[C@@H](C)O[C@H]5[C@H](O)[C@H]3O)[C@H]3COC(=O)[C@H]23)OCO4)cc(OC)c1O | CCD-18Co | MTS | 48 h | 43.7 µM

SMILES | cell line | technique | time | IC50
CC(=O)c1ccc(-c2ccc3oc(C(=O)c4cc(O)c(O)c(O)c4)cc3c2)cc1 | HEK-293T | ATP luminescence | 72 h | 1.3 µg/mL
C[C@@H](Oc1cc(-c2cnn(C3CCNCC3)c2)cnc1N)c1c(Cl)ccc(F)c1Cl | human Myoblast | – | 72 h | 1.84 µM
COc1ccc(C[C]2([Ti+2][C]3(Cc4ccc(OC)cc4)C=CC=C3)C=CC=C2)cc1.[Cl-].[Cl-] | HEK-293T | XTT | 24 h | > 200 µM
Cc1[nH]c(/C=C2\C(=O)Nc3ccc(S(=O)(=O)N(C)c4cccc(Cl)c4)cc32)c(C)c1C(=O)N1CCN(C)CC1 | human Myoblast | – | 72 h | 3.85 µM
O=C(O)c1ccc(NC(=O)c2cc3cc(Cl)ccc3[nH]2)cc1 | SK-N-BE(2)-C | MTT | – | 21 µM
CC(=O)Oc1ccc2c(c1)C(C)=CC(C)(C)N2Cc1ccccc1 | Huh-7 | MTT | 72 h | 25 µM
Cc1ccc2nc(-c3ccccc3O)[nH]c2c1 | HepG2 | MTT | 48 h | 26.1 µM
CCCCNS(=O)(=O)c1ccc(-c2ccc3oc(C(=O)c4cc(O)c(O)c(O)c4)cc3c2)cc1 | HEK-293T | ATP luminescence | 24 h | 15 µg/mL
Cc1cc(NC(=O)c2cccc3cc(-c4cccc5[nH]nc(N)c45)ccc23)ccc1F | D283 | CCK-8 | 72 h | > 20 µM
O=C(Nc1cccc(CO)c1)c1c[nH]c2ccc(Cl)cc12 | SK-N-BE(2)-C | MTT | – | 14 µM
Cc1ccncc1-c1ccc2oc(C(=O)c3cc(O)c(O)c(O)c3)cc2c1 | HEK-293T | ATP luminescence | 72 h | 0.79 µg/mL
COC(=O)CN=c1scc(-c2ccccc2)n1-c1ccc(Cl)cc1 | PANC-03-27 | MTT | 72 h | 22.1 µM
C[C@H]1Oc2cc(cnc2N)-c2c(nn(C)c2C#N)CN(C)C(=O)c2ccc(F)cc21 | A-431 | – | – | > 10 µM
CC[C@@H](C)[C@H](N)C(=O)N1Cc2ccccc2C1 | TF-1 | ATP luminescence | 48 h | > 60 µM
O=C(CNC(=O)c1cccc2ccccc12)Nc1ccccc1Oc1ccc(O)cc1 | SK-N-AS | – | – | 0.156 µM
